This test in a line: Inhibition of GST-tagged mouse Mcl-1 (152 to 309 residues)/FITC-labelled Bim (unknown origin) protein protein interaction at 100 uM by fluorescence polarization method relative to control. The essentials: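 Single-point fluorescence polarization competition at 100 μM. GST-tagged mouse Mcl-1(152–309) (20 nM stock in PBS, 0.005% Tween 20) was mixed with the compound in PBS containing 25% DMSO and 0.005% Tween 20. FITC-Bim-BH3 (10 nM stock in PBS, 5% DMSO) was then added and shaken 3 min at room temperature. Polarization (mP) was read at ex 480/em 535 nm, and percent inhibition is relative to control.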
For orientation: In fluorescence polarisation assays a small probe gives low polarisation when free and higher when bound to something large.

On to `O=C(S)c1ccc(OC(F)(F)F)cc1`, for which the inhibition is < 5%.
Under `COc1cc(OC)cc(C(=O)S)c1` stands < 5%.
The same measure for `OC(=S)c1ccccc1`: < 5%.
For `O=C(S)c1cccc([N+](=O)[O-])c1`, the inhibition was < 5%.
The same measure for `Cc1nc(-c2ccccc2)sc1C(=O)S`: < 5%; for `O=C(S)c1ccno1`: < 5%; for `COc1cc2c(cc1OC)C(O)N(CC(=O)O)CC2` (configuration not stated): < 5%.
The same measure for `[N-]=[N+]=NS(=O)(=O)c1ccc(CN2Cc3c(Cl)cccc3C(Sc3ccccc3)C2)cc1` (configuration not stated): 25%.
Consider `O=C(S)c1cccc2ccccc12`, for which the inhibition is < 5%.
The same measure for `CC1(C)CCN(c2ccc(C(=O)S)cc2)CC1`: < 5%; for `[N-]=[N+]=NS(=O)(=O)c1ccc2ccc(S(=O)(=O)NCCSc3ccccc3)cc2c1`: 14%.
On to `O=C(S)c1ccco1`, for which the inhibition was < 5%.

Broadly, the inhibition is the drop in the measured response relative to a control, in per cent. A higher inhibition goes with a response far below the control.
